The values below come from ChEMBL document CHEMBL2157912, “Pyrido[1,2-a]pyrimidin-4-ones as antiplasmodial falcipain-2 inhibitors” (Bioorg Med Chem, 2012).

The subject of assay [1] is Plasmodium falciparum. Description: Inhibition of recombinant Plasmodium falciparum falcipain 2 at 10 uM preincubated for 10 mins before addition of Z-Phe-Arg-AMC substrate by fluorescence spectrophotometry. The essentials: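 Soluble recombinant FP-2 (30 nM) preincubated with compound at 10 µM for 10 min at room temperature in 100 mM sodium acetate pH 5.5 with 10 mM DTT. Compound was diluted from DMSO stock. Z-Phe-Arg-AMC was then added (25 µM final), and fluorescence (ex 355/em 460 nm) was followed for 10 min at room temperature. % inhibition = [1 − Ftest/Fcontrol]×100; mean of three independent determinations.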

A short description of assay [2]: Inhibition of recombinant Plasmodium falciparum falcipain 2 incubated with compound for 10 mins before addition of Z-Phe-Arg-AMC substrate by fluorescence spectrophotometry. The essentials: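 FP-2 (30 nM) was preincubated for 10 min at room temperature with a series of fixed compound concentrations (from DMSO stock) in 100 mM sodium acetate pH 5.5, 10 mM DTT. Z-Phe-Arg-AMC was added to 25 µM final and AMC fluorescence (355/460 nm) monitored 10 min. IC50 was determined only for compounds reaching ≥40% inhibition at 10 µM; values are means of three independent determinations.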

In assay [3] the test system is Plasmodium falciparum. Description: Inhibition of recombinant Plasmodium falciparum falcipain 2 at 2 uM preincubated for 10 mins before addition of Z-Phe-Arg-AMC substrate by fluorescence spectrophotometry.

Each structure is given as a SMILES string.

Regarding `Cc1ccn2c(=O)c(NC(=O)NCCc3cccs3)cnc2c1`, in the assay with Plasmodium falciparum [1], the inhibition worked out at 45%. Besides, the IC50 in assay [2] was found to be 21 µM. On to `COCCNC(=O)Nc1cnc2ccccn2c1=O`, for which, in the assay on Plasmodium falciparum [1], the inhibition stood at 31%. The same measure, in the same setting: the same measure for `COc1ccc(N2CCN(C(=O)Nc3cnc4ccc(Cl)cn4c3=O)CC2)cc1`: 36%. Take `O=C(NCc1ccc2c(c1)OCO2)c1cnc2ccccn2c1=O`: the inhibition with Plasmodium falciparum [1] worked out at 7%. Still for that read-out and setting: the same measure for `O=C(Nc1cnc2ccccn2c1=O)OCc1ccccn1`: 18%.

As to `O=C(NCc1ccc2c(c1)OCO2)c1cnc2ccc(Cl)cn2c1=O`, the inhibition in the assay with Plasmodium falciparum [1] came to 24%. `O=C(NCCc1cccs1)Nc1cnc2ccccn2c1=O`: the inhibition in the assay with Plasmodium falciparum [1] amounted to 44%. The IC50 in assay [2] is 14 µM. Take `Cc1ccn2c(=O)c(NC(=O)OCc3ccccc3)cnc2c1`: the inhibition with Plasmodium falciparum [1] worked out at 31%. The same measure, in the same setting: the same measure for `COc1ccc(CNC(=O)Nc2cnc3ccccn3c2=O)cc1`: 18%; for `CC(=O)NCCNC(=O)Nc1cnc2cc(C)ccn2c1=O`: 15%.

Take `O=C(Nc1cnc2ccc(Cl)cn2c1=O)N1CCN(c2ccccn2)CC1`: in the assay on Plasmodium falciparum [1], the inhibition turned out to be 41%. The IC50 in assay [2] was 12 µM. The like results for `COc1ccc(N2CCN(C(=O)Nc3cnc4cc(C)ccn4c3=O)CC2)cc1` were, in that order, 46% and 19 µM. Consider `O=C(NCCc1cccs1)Nc1cnc2ccc(Cl)cn2c1=O`, for which the inhibition in the assay on Plasmodium falciparum [1] came to 42%. For the same compound, the IC50 in assay [2] turned out to be 23 µM. On the same counts, the results for `COCCNC(=O)Nc1cnc2cc(C)ccn2c1=O` are 63% and 6 µM. `Cc1ccn2c(=O)c(NC(=O)NCCN3CCOCC3)cnc2c1`: the inhibition in the assay with Plasmodium falciparum [1] was found to be 27%.

Consider `COc1ccc(N2CCN(C(=O)Nc3cnc4ccccn4c3=O)CC2)cc1`, for which the inhibition in the assay with Plasmodium falciparum [1] came to 43%.

As to `O=C(NCCCN1CCOCC1)Nc1cnc2ccccn2c1=O`, the inhibition in the assay with Plasmodium falciparum [1] came out at 25%. Regarding `O=C(Nc1cnc2ccccn2c1=O)N1CCN(c2ccccn2)CC1`, the inhibition in the assay with Plasmodium falciparum [1] was 46%. The half-maximal inhibitory concentration (IC50) in assay [2] was determined as 15 µM. Regarding `Cc1ccn2c(=O)c(C(=O)NCc3ccc(F)cc3)cnc2c1`, the inhibition in the assay with Plasmodium falciparum [1] came to 6%. Consider `Cc1ccn2c(=O)c(NC(=O)N3CCN(C(c4ccccc4)c4ccccc4)CC3)cnc2c1`, for which the inhibition in the assay on Plasmodium falciparum [1] is 23%. On to `CC(=O)NCCNC(=O)Nc1cnc2ccccn2c1=O`, for which, in the assay with Plasmodium falciparum [1], the inhibition amounted to 46%. Further, in assay [2], the concentration for half-maximal inhibition (IC50) amounted to 16 µM. On the same counts, the results for `O=C(NCCN1CCOCC1)Nc1cnc2ccc(Cl)cn2c1=O` are 68% and 7 µM. On the same counts, the results for `Cc1ccn2c(=O)c(NC(=O)OCc3ccccn3)cnc2c1` are 42% and 18 µM.

Take `CC(C)C[C@H](NC(=O)[C@H]1O[C@@H]1C(=O)O)C(=O)NCCCCN=C(N)N` [E-64]: in the assay on Plasmodium falciparum [3], the inhibition is 92%. Moreover, the IC50 in assay [2] was determined as 0.02 µM. As for `O=C(NCc1ccc(Cl)cc1)Nc1cnc2ccccn2c1=O`, the inhibition in the assay on Plasmodium falciparum [1] was 39%. As to `Cc1ccn2c(=O)c(NC(=O)N3CCN(c4ccccn4)CC3)cnc2c1`, the inhibition in the assay with Plasmodium falciparum [1] amounted to 37%. Still for that read-out and setting: the same measure for `O=C(Nc1cnc2ccccn2c1=O)OCc1ccccc1`: 12%.

By inhibition is commonly meant the relative decrease from the control value, in per cent. Usually IC50 stands for the point on the concentration scale where inhibition reaches its midpoint.
